Source: paper PMC9096626 (RSC Advances, 2022)

Tests used:
[1] = iEDDA cycloaddition kinetics with TCO-OH; conditions: water : DMSO (4 : 1), 37 °C
Procedure, shortened: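 Pseudo-first-order runs at 37 °C used varied TCO-OH concentrations at 10- to 50-fold excess over the tetrazine amino acid. Full spectra (700–200 nm) were followed by time-resolved UV-Vis and fitted as single-step kinetics to give kobs. Second-order rate constants came from the slope of kobs against [TCO-OH].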

[2] = system: Somatostatin receptor type 2 (SSTR2); conditions: statement in words; cited from earlier work

Cl.N[C@@H](CC1=CCC(O)(c2nncnn2)C=C1)C(=O)O (stereo partly drawn) [4a]
iEDDA cycloaddition rate relative to methyl analogue 4b [1]: 14 times

Cl.N[C@@H](Cc1ccc(Oc2nnc(-c3ccccc3)nn2)cc1)C(=O)O [4c]
iEDDA cycloaddition rate relative to methyl analogue 4b [1]: three times faster than 4b

octreotide
affinity for Somatostatin receptor type 2 (SSTR2) [2]: high affinity
